Assay results as given in ChEMBL document CHEMBL1147933, “Conformationally restricted homotryptamines 3. Indole tetrahydropyridines and cyclohexenylamines as selective serotonin reuptake inhibitors” (Bioorg Med Chem Lett, 2007).
Active and inactive are the calls of the source. No cut-off for these calls is given here.

Experiments:
[1] = target: T1, Sodium-dependent dopamine transporter (Homo sapiens, UniProt Q01959); test: Inhibition of human DAT at 1 uM
[2] = target: T2, Sodium-dependent serotonin transporter (Homo sapiens, UniProt P31645); test: Displacement of [3H]citalopram from human SERT expressed in HEK293 cells; type: cell-based
T2 sequence (P31645 whole entry): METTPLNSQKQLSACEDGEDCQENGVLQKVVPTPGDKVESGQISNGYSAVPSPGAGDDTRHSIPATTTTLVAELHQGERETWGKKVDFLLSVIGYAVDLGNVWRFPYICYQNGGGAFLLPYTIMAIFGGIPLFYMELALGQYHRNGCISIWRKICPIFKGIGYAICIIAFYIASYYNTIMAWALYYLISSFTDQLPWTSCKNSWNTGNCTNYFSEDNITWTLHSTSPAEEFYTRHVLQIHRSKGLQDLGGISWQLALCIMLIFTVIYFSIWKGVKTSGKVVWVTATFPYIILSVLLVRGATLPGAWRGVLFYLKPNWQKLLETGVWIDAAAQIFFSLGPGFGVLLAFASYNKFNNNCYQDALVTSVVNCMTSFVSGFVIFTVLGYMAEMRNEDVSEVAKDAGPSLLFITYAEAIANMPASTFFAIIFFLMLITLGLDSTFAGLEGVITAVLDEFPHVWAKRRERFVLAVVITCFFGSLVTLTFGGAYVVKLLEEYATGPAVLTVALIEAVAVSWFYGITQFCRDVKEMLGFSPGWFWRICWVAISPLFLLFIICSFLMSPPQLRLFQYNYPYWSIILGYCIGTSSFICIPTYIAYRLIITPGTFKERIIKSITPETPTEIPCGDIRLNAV
Procedure, shortened: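 Membrane homogenates from HEK-293 cells stably expressing human SERT, incubated 1 h at 25 °C with 2 nM [3H]citalopram (85 Ci/mmol) and increasing test concentrations. Non-specific binding defined with 10 µM fluoxetine. Specific binding plotted against −log drug concentration, and the midpoint of the displacement curve was taken as IC50.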

[3] = target: T3, Sodium-dependent noradrenaline transporter (Homo sapiens, UniProt P23975); test: Inhibition of human NET at 1 uM
T3 sequence (P23975 whole entry): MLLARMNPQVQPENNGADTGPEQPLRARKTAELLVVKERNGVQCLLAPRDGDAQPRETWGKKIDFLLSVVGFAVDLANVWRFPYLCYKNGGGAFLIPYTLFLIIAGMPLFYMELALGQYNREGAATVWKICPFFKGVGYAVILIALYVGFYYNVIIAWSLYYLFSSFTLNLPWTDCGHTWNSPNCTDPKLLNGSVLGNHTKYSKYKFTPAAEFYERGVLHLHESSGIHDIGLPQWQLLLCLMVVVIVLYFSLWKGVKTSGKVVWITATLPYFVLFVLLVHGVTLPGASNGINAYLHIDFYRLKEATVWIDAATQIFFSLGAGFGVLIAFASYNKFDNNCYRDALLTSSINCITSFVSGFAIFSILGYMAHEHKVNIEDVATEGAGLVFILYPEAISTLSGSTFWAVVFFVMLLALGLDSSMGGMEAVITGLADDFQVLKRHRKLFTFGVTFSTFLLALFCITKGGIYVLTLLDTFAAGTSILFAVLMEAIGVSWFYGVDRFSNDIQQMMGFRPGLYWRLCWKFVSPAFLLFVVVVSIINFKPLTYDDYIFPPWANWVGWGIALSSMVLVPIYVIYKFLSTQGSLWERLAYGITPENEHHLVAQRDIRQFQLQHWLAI

[4] = target: T1, Sodium-dependent dopamine transporter; test: Displacement of [125I]RTI-55 from human DAT expressed in HEK293 cells; type: cell-based
Procedure, shortened: (§1)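 Membrane homogenates from HEK-293 cell lines stably transfected with the human transporter, incubated with 125I ligands: [125I]RTI-55 for SERT (260 pM) and DAT (125 pM), and custom [125I]nisoxetine for NET (300 pM). Reactions run in 384-well format and filter-harvested. IC50 taken from a 20-point concentration curve in a single experiment.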

[5] = target: T3, Sodium-dependent noradrenaline transporter; test: Displacement of [125I]Nisoxetine from human NET expressed in HEK293 cells; type: cell-based; procedure, shortened: as §1
[6] = tested on: Rattus norvegicus; test: Increase in fluoxetine-induced serotonin concentration in rat frontal cortex by microdialysis at 10 mg/kg, po; type: functional, organism-based; design: dose 10 mg/kg
[7] = tested on: Rattus norvegicus; test: Increase in fluoxetine-induced serotonin concentration in rat frontal cortex by microdialysis at 1 mg/kg, ip; type: functional, organism-based; design: dose 1 mg/kg
[8] = target: T2, Sodium-dependent serotonin transporter; test: Displacement of [125I]RTI-55 from human SERT expressed in HEK293 cells; type: cell-based; procedure, shortened: as §1

T1 sequence (Q01959 whole entry): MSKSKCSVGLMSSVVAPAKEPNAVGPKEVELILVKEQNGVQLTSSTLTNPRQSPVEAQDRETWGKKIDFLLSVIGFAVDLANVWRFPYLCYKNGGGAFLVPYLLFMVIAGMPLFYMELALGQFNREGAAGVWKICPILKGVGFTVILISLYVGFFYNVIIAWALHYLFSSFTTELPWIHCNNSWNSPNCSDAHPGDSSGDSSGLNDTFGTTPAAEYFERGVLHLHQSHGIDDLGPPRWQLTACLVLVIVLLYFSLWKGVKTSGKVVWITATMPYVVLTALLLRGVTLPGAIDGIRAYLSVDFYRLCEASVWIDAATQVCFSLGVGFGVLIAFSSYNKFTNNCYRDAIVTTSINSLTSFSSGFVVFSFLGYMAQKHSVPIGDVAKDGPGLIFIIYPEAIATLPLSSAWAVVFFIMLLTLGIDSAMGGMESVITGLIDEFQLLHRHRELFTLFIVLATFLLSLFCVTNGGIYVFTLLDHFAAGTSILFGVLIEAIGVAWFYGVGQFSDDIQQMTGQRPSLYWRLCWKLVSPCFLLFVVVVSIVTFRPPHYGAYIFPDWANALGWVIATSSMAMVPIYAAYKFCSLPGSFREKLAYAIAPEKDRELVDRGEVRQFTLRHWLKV

SMILES	inhibition [1] [%]	IC50 [2] [nM]	inhibition [3] [%]	also measured
CN(C)C1CC=C(c2c[nH]c3ccc(Br)cc23)CC1 (stereo not given)	95	5.3	99	
CN(C)C1CC=C(c2c[nH]c3ccc(F)cc23)CC1 (stereo not given)	23	14	35	
CN1CC=C(c2c[nH]c3ccc([N+](=O)[O-])cc23)CC1	73	40	27	
CN(C)C1CC=C(c2c[nH]c3ccc(C#N)cc23)CC1 (stereo not given)	71	1.6	90	IC50 [4]: 97 nM; IC50 [5]: 57 nM; Activity [6]: Active; Activity [7]: Active; IC50 [8]: 0.34 nM
COc1ccc2[nH]cc(C3=CCC(N(C)C)CC3)c2c1 (stereo not given)		150		
CN(C)[C@@H]1CC=C(c2c[nH]c3ccc(C#N)cc23)CC1		1.1		IC50 [4]: 80 nM; IC50 [5]: 37 nM; IC50 [8]: 0.56 nM
CN(C)C1CC=C(c2c[nH]c3ccc(Cl)cc23)CC1 (stereo not given)	16	19	34	
CN(C)[C@H]1CC=C(c2c[nH]c3ccc(C#N)cc23)CC1		0.72		IC50 [4]: 290 nM; IC50 [5]: 390 nM; IC50 [8]: 0.4 nM
CN(C)C1CC=C(c2c[nH]c3ccc([N+](=O)[O-])cc23)CC1 (stereo not given)	74	1	81	
CN1CC=C(c2c[nH]c3ccc(F)cc23)CC1		160		
COc1ccc2[nH]cc(C3=CCN(C)CC3)c2c1		730		
CN1CC=C(c2c[nH]c3ccccc23)CC1		690		
Cc1ccc2[nH]cc(C3=CCC(N(C)C)CC3)c2c1 (stereo not given)		770		
CN1CC=C(c2c[nH]c3ccc(Cl)cc23)CC1		240		
Cc1ccc2[nH]cc(C3=CCN(C)CC3)c2c1		910		
CN1CC=C(c2c[nH]c3ccc(C#N)cc23)CC1	56	19	15	
CN(C)C1CC=C(c2c[nH]c3ccccc23)CC1 (stereo not given)	67	3.1	70	
CN1CC=C(c2c[nH]c3ccc(Br)cc23)CC1		210		
